How the values were obtained:
[1] = tested on: M1 formation by human liver microsomes; experiment: Chemical inhibition of M1 formation by HLMs; type: biochemical
recombinant CYP4F2 = molecular target: T1, recombinant CYP4F2 (Homo sapiens, UniProt P78329); experiment: Chemical inhibition of M1 formation by recombinant CYP4F2; type: biochemical
T1 sequence (P78329 5-520): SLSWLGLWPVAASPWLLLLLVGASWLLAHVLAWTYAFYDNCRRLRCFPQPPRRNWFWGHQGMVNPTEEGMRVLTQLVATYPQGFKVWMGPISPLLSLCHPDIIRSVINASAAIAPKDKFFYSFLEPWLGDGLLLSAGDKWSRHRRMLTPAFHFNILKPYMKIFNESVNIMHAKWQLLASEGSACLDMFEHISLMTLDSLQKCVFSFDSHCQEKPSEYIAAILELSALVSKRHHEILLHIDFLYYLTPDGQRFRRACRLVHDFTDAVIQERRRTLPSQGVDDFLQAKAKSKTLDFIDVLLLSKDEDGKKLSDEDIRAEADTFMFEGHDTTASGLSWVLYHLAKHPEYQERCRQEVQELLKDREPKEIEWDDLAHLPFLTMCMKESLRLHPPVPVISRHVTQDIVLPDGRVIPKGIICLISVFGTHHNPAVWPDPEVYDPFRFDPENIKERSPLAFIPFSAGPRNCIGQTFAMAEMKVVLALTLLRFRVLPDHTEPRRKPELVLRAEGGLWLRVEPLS

recombinant CYP4F3B = molecular target: T2, recombinant CYP4F3B (Homo sapiens, UniProt Q08477); experiment: Chemical inhibition of M1 formation by recombinant CYP4F3B; type: biochemical
T2 sequence (Q08477 1-520 isoform Q08477-2): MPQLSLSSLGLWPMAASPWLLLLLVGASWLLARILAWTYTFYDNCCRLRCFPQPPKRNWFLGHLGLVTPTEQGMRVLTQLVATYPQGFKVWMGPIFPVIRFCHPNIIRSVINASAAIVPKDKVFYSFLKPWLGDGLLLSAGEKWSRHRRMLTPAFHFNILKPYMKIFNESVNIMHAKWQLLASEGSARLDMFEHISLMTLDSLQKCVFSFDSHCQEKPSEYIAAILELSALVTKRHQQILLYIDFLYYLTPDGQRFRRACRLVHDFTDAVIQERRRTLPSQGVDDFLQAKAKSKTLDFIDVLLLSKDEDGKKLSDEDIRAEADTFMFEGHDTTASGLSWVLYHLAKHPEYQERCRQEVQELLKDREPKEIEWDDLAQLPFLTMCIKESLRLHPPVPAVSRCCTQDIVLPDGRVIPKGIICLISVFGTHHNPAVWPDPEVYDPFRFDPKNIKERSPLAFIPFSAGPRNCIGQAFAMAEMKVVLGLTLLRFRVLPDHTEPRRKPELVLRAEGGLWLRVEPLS

CYP2J2 [2] = molecular target: T3, CYP2J2 (Homo sapiens, UniProt P51589); experiment: Chemical inhibition of M1 formation by recombinant CYP2J2; type: biochemical
T3 sequence (P51589 1-502): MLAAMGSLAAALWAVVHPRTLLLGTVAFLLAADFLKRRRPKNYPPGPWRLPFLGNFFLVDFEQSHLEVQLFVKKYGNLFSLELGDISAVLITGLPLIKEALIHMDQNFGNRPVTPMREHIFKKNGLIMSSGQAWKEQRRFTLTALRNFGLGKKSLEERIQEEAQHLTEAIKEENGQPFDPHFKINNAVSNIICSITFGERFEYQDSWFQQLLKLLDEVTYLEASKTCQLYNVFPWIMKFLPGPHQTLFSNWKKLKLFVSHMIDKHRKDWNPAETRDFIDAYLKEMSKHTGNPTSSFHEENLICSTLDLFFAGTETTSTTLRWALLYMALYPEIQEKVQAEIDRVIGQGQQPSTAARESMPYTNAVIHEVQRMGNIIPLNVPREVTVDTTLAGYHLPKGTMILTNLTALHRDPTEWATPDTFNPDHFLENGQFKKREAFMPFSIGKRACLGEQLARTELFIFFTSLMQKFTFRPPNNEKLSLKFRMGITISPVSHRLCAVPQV

[3] = Incubation of DB289 with pooled human liver microsomes; type: in vitro ADME; details: 15 μM DB289, 0.2 mg/ml HLMs, 0-120 min
Procedure, shortened: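 Pooled liver microsomes (50 donors, mixed gender) at 0.2 mg/ml with 15 μM substrate in a 1 ml mix, equilibrated 5 min at 37°C, then started with NADPH. Aliquots taken at 0, 5, 15, 30 and 120 min into ice-cold acetonitrile. LC/UV at 359 nm against an external 0.1–15 μM calibration; metabolites identified by retention time versus synthetic standards. Single determination; controls lacked NADPH, protein or substrate.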

[4] = HLMs, ref Zimmerlin and Patten (2000), cited from earlier work
CYP2J2 [5] = details: ref Hashizume et al. (2002); cited from earlier work
[6] = 0.2 μM and 1 μM, 10 pmol/ml P450, 3 μM DB289
[7] = read-out: inhibition of M1 formation
[8] = 100 μM inhibitor, 10 pmol/ml P450, 3 μM DB289

## C#CCCCCCCCCCCCCCCCC(=O)O [17-ODYA, 17-Octadecynoic acid]
[1]; 1 μM inhibitor, 15 min preincubation, 0.2 mg/ml HLM, 3 μM DB289
  inhibition of M1 formation: 39%
[1]; 10 μM inhibitor, 15 min preincubation, 0.2 mg/ml HLM, 3 μM DB289
  inhibition of M1 formation: 84%
Recombinant CYP4F2; [6]
  activation of M1 formation at low concentrations: activation was not observed
Recombinant CYP4F3B; [6]
  activation of M1 formation at low concentrations: appeared to activate
CYP2J2 [2]; [6]
  activation of M1 formation at low concentrations: activation was not observed

## Nn1nnc2ccccc21 [ABT, 1-aminobenzotriazole]
[1]; 100 μM inhibitor, 15 min preincubation, 0.2 mg/ml HLM, 3 μM DB289, 5 min
  inhibition of M1 formation relative to control: 86%

## N=C(N)c1ccc(-c2ccc(-c3ccc(C(=N)N)cc3)o2)cc1 [DB75, 2,5-bis(4-amidinophenyl) furan]
[3]
  concentration of metabolite formed from DB289: below the lower level of quantification

## CCCCCCCCc1ccc(CCC(N)(CO)CO)cc1 [FTY720, 2-amino-2-[2-(4-octylphenyl)ethyl]-1,3-propanediol]
[4]
  Vmax of ω-hydroxylation: 1850 pmol/min/mg protein
[4]; read-out: apparent Km of ω-hydroxylation
  Km: 180 µM

## CCCCc1ccc(N=CNO)c(C)c1 [HET0016, N-hydroxy-N′-(4-n-butyl-2-methylphenyl)formamidine]
[1]; 0.1 μM inhibitor, 0.2 mg/ml HLM, 3 μM DB289
  inhibition of M1 formation: 78%
[1]; 0.5 μM inhibitor, 0.2 mg/ml HLM, 3 μM DB289
  inhibition of M1 formation: 95%
Recombinant CYP4F2; [7]
  inhibition at 0.02 µM: 82%
Recombinant CYP4F3B; [7]
  inhibition at 0.02 µM: 79%

## CCCCC/C=C\C/C=C\C/C=C\C/C=C\CCCC(=O)O [arachidonic acid]
[1]; 500 μM inhibitor, 0.2 mg/ml HLM, 3 μM DB289
  inhibition of M1 formation: 60%
[1]; inhibitor up to 100 μM, 0.2 mg/ml HLM, 3 μM DB289
  inhibition of M1 formation: no effect
Recombinant CYP4F2; [8]
  inhibition of M1 formation: potently inhibited
Recombinant CYP4F3B; [8]
  inhibition of M1 formation: potently inhibited

## CC(C)(C)c1ccc(C(=O)CCCN2CCC(OC(c3ccccc3)c3ccccc3)CC2)cc1 [ebastine]
CYP2J2 [5]
  Km: 1.3 µM

## CC(=O)N1CCN(c2ccc(OCC3COC(Cn4ccnc4)(c4ccc(Cl)cc4Cl)O3)cc2)CC1 (stereo not shown) [ketoconazole]
[1]; 3 μM inhibitor, 0.2 mg/ml HLM, 3 μM DB289, 5 min, Fig. 4
  inhibition of M1 formation: 61%
[1]; 3 μM inhibitor, 0.2 mg/ml pooled HLMs (different lot), 3 μM DB289, 5 min, Fig. 8
  inhibition of M1 formation: ~43%
Recombinant CYP4F2; [7]
  inhibition at 3 µM: 87%
Recombinant CYP4F3B; 3 μM inhibitor, 10 pmol/ml P450, 3 μM DB289, 15 min
  inhibition of M1 formation: no effect
CYP2J2 [2]; human, recombinant CYP2J2, pH 7.4, probe DB289 (3 μM), conversion to M1
  inhibition at 5 min, 3 μM: 93%

## CO[C@H]1C[C@H](O[C@H]2[C@H](C)[C@@H](O[C@@H]3O[C@H](C)C[C@H](N(C)C)[C@H]3OC(C)=O)[C@@H](C)C[C@@]3(CO3)C(=O)[C@H](C)[C@@H](OC(C)=O)[C@@H](C)[C@@H](C)OC(=O)[C@@H]2C)O[C@@H](C)[C@@H]1OC(C)=O [troleandomycin]
[1]; 50 or 100 μM inhibitor, 0.2 mg/ml HLM, 3 μM DB289
  inhibition of M1 formation: did not inhibit

## O=c1cc(-c2ccccc2)oc2c1ccc1ccccc12 [α-naphthoflavone]
[1]; 1 μM inhibitor, 0.2 mg/ml HLM, 3 μM DB289, 5 min
  inhibition of M1 formation: negligible inhibition

Source: PMC2077835 (Drug metabolism and disposition: the biological fate of …, 2006)
